Assay outcomes (PubChem BioAssay)
SENP1 inh – human SENP1 catalytic domain inhibitors, primary screen, biochemical, FRET, uHTS; inhibition, % at 10 µM; Sentrin-specific protease 1 (Homo sapiens), Q9P0U3; AID 624204, 2012; recombinant SENP1 catalytic domain, CyPet-SUMO1-YPet FRET cleavage; 360,000 tested, 0.21% active;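 active = inhibition at least 30% at 10 µM, raw YFP signal under a set limit, fluorescence ratio 0.5 to 1.5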;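 also: 0% = enzyme with DMSO and 100% = no enzyme wells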
Target sequence (Q9P0U3 419-644 limits assumed): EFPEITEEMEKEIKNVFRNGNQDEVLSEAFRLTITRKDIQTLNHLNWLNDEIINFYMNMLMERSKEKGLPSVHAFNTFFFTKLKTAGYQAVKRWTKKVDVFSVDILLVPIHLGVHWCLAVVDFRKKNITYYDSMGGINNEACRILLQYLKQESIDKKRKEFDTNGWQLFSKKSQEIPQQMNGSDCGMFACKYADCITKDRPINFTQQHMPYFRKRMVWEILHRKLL
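Compound: 10 µM single point, 0.5% DMSO; Test system: hSENP1 catalytic domain, recombinant; Timing: 50 min reaction at room temperature; Technique: FRET, CFP and YFP emission; Control set: no-enzyme wells low, DMSO-plus-enzyme wells high control.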
VLA-4 inh – inhibition in human VLA-4 binding assay, primary screen, VLA-4 allosteric modulator project, MLPCN library, flow cytometry, VLA-4 expressing cells; Integrin alpha-4 (Homo sapiens), P13612; ligand binding flow cytometry; inhibition, % (about 7 µM as worked out from the volumes in the protocol); 330,000 tested, 0.2% active; AID 2557, 2010; in the data active = inhibition above about 50%
Platelet DG rel – inhibitors of platelet dense granule secretion, primary screen, cell-based, MLPCN, human platelets. human platelet-rich plasma, SFLLRN dense granule ATP release, luminescence. inhibition, %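 (compounds screened at 7.5 µM in platelet-rich plasma)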. 300,000 tested, 0.22% active;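 active = mean replicate score, as percent of positive control, at or above 50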
Myeloid diff MLP – induction of myeloid progenitor differentiation, primary screen, cell-based, flow cytometry, MLPCN library; ER-HoxA9 myeloid progenitors, lysozyme-GFP differentiation; calls only at 10 µM; 360,000 tested, 1% active; AID 624256, 2012;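 active = normalized GFP-positive differentiation at or above the plate's own cutoff, the solvent-only control mean plus 3 SD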;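 also: cells exposed to compound for four days before flow analysis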
Myeloid diff CP1 – inducers of myeloid progenitor differentiation, confirmation, cell-based, GFP/Mac1 flow cytometry, cherry pick 01. ER-HoxA9 myeloid progenitors, GFP/Mac1 double-positive flow. shares compounds with Myeloid diff MLP. calls only. 2,300 tested, 2% active;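 active = share of green or green-and-red cells above 9 and 9% in run 1 or 4 and 3% in run 2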
GFP autofluor – compound fluorescence in myeloid differentiation counter-screen; shares compounds with Myeloid diff MLP; ER-HoxA9 myeloid progenitors, no estrogen, GFP autofluorescence flow cytometry; vehicle wells 0%, positive control 100%; fluorescence response, % (no concentration beside the values); 2,300 tested, 7.4% active;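 active = over 5% cells positive for green fluorescent reporter, or over 2% positive for both it and APC stain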;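 also: range taken on the double positive population between DMSO and positive control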
Numbers without * were called inactive; i = inactive; ? = inconclusive; · = no result shown; + = active, no number; ! = a repeat was not active. Rows were chosen to be rich in hits. Some 1.5% of all compounds tested hit in one or more screens of this group.

SMILES	SENP1 inh	VLA-4 inh	Platelet DG rel	Myeloid diff MLP	Myeloid diff CP1	GFP autofluor
Cc1ccc(NC(=O)c2ccnc(C(C)(C)C)c2)cc1	1	7	-4	i	i	0
FC(F)(F)c1ccccc1CN1CCCC(N2CCN(c3ccccc3)CC2)C1 (stereo not given)	3	8	-3	i	i	10*
Cc1ccc2c(c1)S/C(=C\c1cccc[n+]1C)N2CCO	-26	-73	-1	+	i	68*
CC(C)CNC(=O)c1ccccc1SCC(=O)NC12CC3CC(CC(C3)C1)C2	-3	5	0	+	i	4
CCC(=O)c1ccc(OCC(=O)OCC(=O)Nc2cccc(S(=O)(=O)N3CCCC3)c2)cc1	1	7	·	i	·	·
O=C1C2CCCCC2C(=O)N1c1cccc(OS(=O)(=O)c2ccccc2)c1 (stereo not given)	1	7	-6	i	·	·
Cc1cc(C)c(C#N)c(SCc2ccc(F)cc2)n1	0	2	-2	i	·	·
CCOC(=O)C1CCCN(C2CC(=O)N(c3ccc(N4C(=O)CC(N5CCCC(C(=O)OCC)C5)C4=O)cc3)C2=O)C1 (stereo not given)	-1	4	1	i	·	·
CSCC[C@H](NC(=O)C1CCN(S(=O)(=O)c2ccc(C)cc2)CC1)C(=O)NCc1ccco1	1	-9	-6	+	i	1
CCCCc1c(C(=O)O)cc(OC)cc1C(=O)O	0	41	2	i	·	·
Cc1cccc(OC(C)c2ccnc3nc(/N=C/N(C)C)nn23)c1 (stereo not given)	0	11	1	i	·	·
COc1ccccc1NC(=O)Nc1sccc1-c1nc2ccccc2s1	-105	-36	-2	+	i	0
Cc1cc(C)c2cc3c(N)c(C(=O)Nc4c(C)[nH]c(=O)[nH]c4=O)sc3nc2c1	29	-2	1	+	i	4
CCN(CC(=O)NCc1cccs1)S(=O)(=O)c1ccc(F)cc1	0	1	-2	i	·	·
COc1ccc(C(=O)NC2CCCCCC2)cc1S(=O)(=O)N1CCCC1	1	8	-3	i	·	·
COc1cc(C(O)c2nc(-c3cc4ccccc4o3)cs2)ccc1F (stereo not given)	0	·	·	i	·	·
CCc1cc(/C(Cc2ccc3ccccc3n2)=N\O)c(O)cc1O	-2	1	-3	i	·	·
C=CCC[C@H](CCCCC)OC(=O)/C=C/[C@H](O)[C@@H](O)C[C@H](O)CC=C	0	·	·	i	·	·
N=C(N)SCc1nc2ccccc2c(=O)n1-c1ccccc1	-51	8	-3	+!	i	2
CC(C)(C)OC(=O)N[C@@H](Cc1ccccc1)C(=O)N1CCC(C(=O)O)CC1	3	-11	-20	i	i	0
O=S(=O)(N/N=C\c1ccccc1O)c1ccc(Cl)cc1	1	-10	-1	i	·	·
Cc1ccccc1NC(=O)COC(=O)CCC(=O)c1cccs1	5	·	·	i	·	·
CN(C)CCNC(=O)/C(=C/c1ccc(-c2cccc([N+](=O)[O-])c2)o1)NC(=O)c1ccccc1	-7	9	9	i	·	·
Cc1cccc(Oc2nc3ccccn3c(=O)c2/C=C(\C#N)C(=O)NC2CCS(=O)(=O)C2)c1 (stereo not given)	-134	-7	1	i	·	·
C[C@H]1CN([C@@H](C)CO)C(=O)CCCn2nncc2CO[C@H]1CN(C)S(=O)(=O)c1ccc2c(c1)OCCCO2	0	·	·	i	i	0
SMILES	SENP1 inh	VLA-4 inh	Platelet DG rel	Myeloid diff MLP	Myeloid diff CP1	GFP autofluor
C/C(=C1/SC(N2CCCC2)=NC1=O)c1ccc(Br)cc1	1	11	-5	+	+	1
CCOC(=O)CC(=O)CSc1nc(C)cc(-c2cccnc2)c1C#N	10	4	-7	i	i	0
O=C(O)CCSc1nnc(SCC(=O)NCC(F)(F)F)s1	2	2	-6	i	·	·
COc1ccc(CCNC(=O)C2CCN(S(=O)(=O)c3cccc4cccnc34)CC2)cc1OC	-1	-7	-1	?	·	·
O=C(CSc1oc(-c2ccccc2)nc1S(=O)(=O)c1ccc(F)cc1)NCC1CCCO1 (stereo not given)	2	-10	6	i	i	0
O=C(CNc1cccc([N+](=O)[O-])c1)N1CCN(S(=O)(=O)c2ccc(Cl)cc2)CC1	5	·	·	i	·	·
COC(=O)C(C)Sc1nnc2n(-c3cccc(C)c3)c(=O)c3c4c(sc3n12)CCCC4 (stereo not given)	2	20	25	i	i	0
Cn1c(N)c(C(=O)COC(=O)c2ccccc2C(=O)c2ccc(Cl)cc2)c(=O)n(C)c1=O	1	-6	·	i	i	1
Nc1nc(-c2ccccc2)cs1	3	2	2	i	·	·
COC(=O)/C(=C/Nc1ccccc1)[N+](=O)[O-]	1	17	-6	·	i	2
CC(=O)c1c(N2CCOCC2)nc(=S)n(-c2ccc([N+](=O)[O-])cc2)c1C	2	4	-1	i	i	1
O=C(N/C(=C\c1ccccc1)C(=O)N1CCOCC1)c1cccc(Br)c1	1	-5	0	i	·	·
O=C(/C=C/c1ccccc1)Nc1nc(-c2ccncc2)cs1	2	-9	10	i	·	·
Cc1cc(/C=C2\SC(=O)N(C)C2=O)c(C)n1-c1ccc(O)cc1	-28	3	0	i	·	·
COc1cccc(CNC(=O)C2CCCN(S(=O)(=O)c3c(C)n[nH]c3C)C2)c1 (stereo not given)	-1	4	-1	i	·	·
Cn1c(=O)c2cc(S(=O)(=O)NC(Cc3ccccc3)C(=O)NCc3ccco3)ccc2n(C)c1=O (stereo not given)	-3	-14	-7	i	i	0
Cc1cc(Sc2nc(NC(C)C)nc(NC(C)C)n2)nc(Cl)n1	2	-13	0	i	·	·
COc1ccc(-c2csc(C(NC(C)=O)c3cccc(F)c3)n2)cn1 (stereo not given)	0	·	·	+	i	1
CCCCC1(CC)SCC(=O)NC1=O (stereo not given)	0	·	·	i	·	·
Cc1ccc2c(c1)NC(=O)c1cccnc1N2	2	-5	14	i	·	·
O=C(NCCc1c[nH]c2ccccc12)/C(=C\c1cccnc1)NC(=O)c1ccccc1Br	4	-23	-4	+	i	0
O=C(CN1CCN(Cc2ccccc2)CC1)NNC(=O)c1ccccc1	0	-4	·	i	i	0
